Results reported in ChEMBL document CHEMBL4177755, “Combating Drug-Resistant Fungi with Novel Imperfectly Amphipathic Palindromic Peptides” (J Med Chem, 2018).
Converted amounts (≈) assume the structure as drawn. Bridge positions count the residues as written; N and C are the ends. Square brackets hold non-standard residues; d marks the D form. Peptide text beside a SMILES is read from it. * marks the point of attachment. X1 = CC[C@H](C)CCCCC(=O)*; Dab = NCC[C@H](N)C(=O)O

Key:
[1] = tested on: Escherichia coli; assay: Antibacterial activity against Escherichia coli ATCC 25922 after 24 hrs; assay type: functional; conditions: ATCC 25922, 24 h
Outline: (§1)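 Broth microdilution. Mid-log bacteria in MHB at a final (0.5−1) × 10^5 CFU/mL were mixed with equal volumes of peptide serially diluted in 0.2% BSA. Plates were incubated 24 h at 37 °C and read at A492. MIC is the lowest concentration inhibiting 95% of growth. Each test was repeated at least 3 times.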

[2] = tested on: Escherichia coli; assay: Antibacterial activity against Escherichia coli 1005 after 24 hrs; assay type: functional; conditions: Escherichia coli, 1005, 24 h; outline: as §1
[3] = tested on: Salmonella typhimurium; assay: Antibacterial activity against Salmonella typhimurium ATCC 14028 after 24 hrs; assay type: functional, Salmonella enterica subsp. enterica serovar Typhimurium; conditions: Salmonella enterica, ATCC 14028, 24 h; outline: as §1
[4] = Antibacterial activity against Salmonella pullorum ATCC 7913 after 24 hrs; assay type: functional, Salmonella enterica subsp. enterica serovar Pullorum; conditions: Salmonella enterica, ATCC 7913, 24 h; outline: as §1
[5] = tested on: Staphylococcus aureus; assay: Antibacterial activity against Staphylococcus aureus ATCC 29213 after 24 hrs; assay type: functional; conditions: ATCC 29213, 24 h
Outline: (§2)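 Modified NCCLS broth microdilution. Mid-log bacteria at (0.5−1) × 10^5 CFU/mL in MHB were mixed 1:1 with peptide serially diluted in 0.2% BSA and incubated 24 h at 37 °C. Absorbance was read at 492 nm; MIC is the lowest concentration inhibiting 95% of growth. At least 3 repeats.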

[6] = tested on: Staphylococcus aureus; assay: Antibacterial activity against methicillin-resistant Staphylococcus aureus ATCC 4330 after 24 hrs; assay type: functional; conditions: ATCC 4330, 24 h; outline: as §2
[7] = tested on: Staphylococcus epidermidis; assay: Antibacterial activity against Staphylococcus epidermidis ATCC 12228 after 24 hrs; assay type: functional; conditions: ATCC 12228, 24 h; outline: as §1
[8] = tested on: Staphylococcus aureus; assay: Antibacterial activity against Staphylococcus aureus ATCC 25923 after 24 hrs; assay type: functional; conditions: ATCC 25923, 24 h; outline: as §2
[9] = tested on: Escherichia coli; assay: Bactericidal activity against Escherichia coli ATCC 25922; assay type: functional; conditions: read-out: MBC99.9
Outline: (§3)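 Wells from the 24 h, 37 °C MHB microdilution plates (bacteria at a final (0.5−1) × 10^5 CFU/mL; peptide diluted in 0.2% BSA) were plated on agar and incubated overnight. MBC is the lowest concentration killing >99.9% of cells. Each test was reproduced at least 3 times.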

[10] = tested on: Escherichia coli; assay: Bactericidal activity against Escherichia coli 1005; assay type: functional; conditions: read-out: MBC99.9; outline: as §3
[11] = tested on: Salmonella typhimurium; assay: Bactericidal activity against Salmonella typhimurium ATCC 14028; assay type: functional, Salmonella enterica subsp. enterica serovar Typhimurium; conditions: Salmonella enterica, read-out: MBC99.9; outline: as §3
[12] = Bactericidal activity against Salmonella pullorum ATCC 7913; assay type: functional, Salmonella enterica subsp. enterica serovar Pullorum; conditions: Salmonella enterica, read-out: MBC99.9; outline: as §3
[13] = tested on: Staphylococcus aureus; assay: Bactericidal activity against Staphylococcus aureus ATCC 29213; assay type: functional; conditions: read-out: MBC99.9; outline: as §3
[14] = tested on: Staphylococcus aureus; assay: Bactericidal activity against methicillin-resistant Staphylococcus aureus ATCC 4330; assay type: functional; conditions: read-out: MBC99.9
Outline: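 Bacteria at (0.5−1) × 10^5 CFU/mL in MHB were exposed to serially diluted peptide (0.2% BSA) for 24 h at 37 °C, then 50 μL aliquots were plated on agar overnight. MBC is the lowest concentration killing >99.9% of cells. At least 3 repeats.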

[15] = tested on: Staphylococcus epidermidis; assay: Bactericidal activity against Staphylococcus epidermidis ATCC 12228; assay type: functional; conditions: read-out: MBC99.9; outline: as §3
[16] = tested on: Staphylococcus aureus; assay: Bactericidal activity against Staphylococcus aureus ATCC 25923; assay type: functional; conditions: read-out: MBC99.9; outline: as §3
[17] = tested on: Escherichia coli; assay: Antibacterial activity against Escherichia coli ATCC 25922 after 18 hrs in presence of NaCl by broth dilution method; assay type: functional; conditions: ATCC 25922, 18 h
[18] = tested on: Escherichia coli; assay: Antibacterial activity against Escherichia coli ATCC 25922 after 18 hrs in presence of KCl by broth dilution method; assay type: functional; conditions: ATCC 25922, 18 h
[19] = tested on: Escherichia coli; assay: Antibacterial activity against Escherichia coli ATCC 25922 after 18 hrs in presence of NH4Cl by broth dilution method; assay type: functional; conditions: ATCC 25922, 18 h
[20] = tested on: Escherichia coli; assay: Antibacterial activity against Escherichia coli ATCC 25922 after 18 hrs in presence of MgCl2 by broth dilution method; assay type: functional; conditions: ATCC 25922, 18 h
[21] = tested on: Escherichia coli; assay: Antibacterial activity against Escherichia coli ATCC 25922 after 18 hrs in presence of CaCl2 by broth dilution method; assay type: functional; conditions: ATCC 25922, 18 h
[22] = tested on: Escherichia coli; assay: Antibacterial activity against Escherichia coli ATCC 25922 after 18 hrs in presence of ZnCl2 by broth dilution method; assay type: functional; conditions: ATCC 25922, 18 h
[23] = tested on: Escherichia coli; assay: Antibacterial activity against Escherichia coli ATCC 25922 after 18 hrs in presence of FeCl3 by broth dilution method; assay type: functional; conditions: ATCC 25922, 18 h
[24] = tested on: Escherichia coli; assay: Antibacterial activity against Escherichia coli ATCC 25922 after 18 hrs in presence of 12.5% human heat-inactivated serum by broth dilution method; assay type: functional; conditions: ATCC 25922, 18 h
[25] = tested on: Escherichia coli; assay: Antibacterial activity against Escherichia coli ATCC 25922 after 18 hrs in presence of 25% human heat-inactivated serum by broth dilution method; assay type: functional; conditions: ATCC 25922, 18 h
[26] = tested on: Escherichia coli; assay: Antibacterial activity against Escherichia coli ATCC 25922 after 18 hrs in presence of 50% human heat-inactivated serum by broth dilution method; assay type: functional; conditions: ATCC 25922, 18 h

CC[C@H](C)CCCCC(=O)N[C@@H](CCN)C(=O)N[C@H](C(=O)N[C@@H](CCN)C(=O)N[C@H]1CCNC(=O)[C@H]([C@@H](C)O)NC(=O)[C@H](CCN)NC(=O)[C@H](CCN)NC(=O)[C@H](CC(C)C)NC(=O)[C@@H](Cc2ccccc2)NC(=O)[C@H](CCN)NC1=O)[C@@H](C)O (X1-[Dab]T[Dab][Dab][Dab][dF]L[Dab][Dab]T; lactam 4-C)
MIC95 [1]: 2 µM (≈ 2.41 µg/mL)
MIC95 [2]: 1 µM (≈ 1.2 µg/mL)
MIC95 [3]: 2 µM (≈ 2.41 µg/mL)
MIC95 [4]: 1 µM (≈ 1.2 µg/mL)
MIC95 [5]: 64 µM (≈ 77 µg/mL)
MIC95 [6]: 64 µM (≈ 77 µg/mL)
MIC95 [7]: 32 µM (≈ 38.5 µg/mL)
MIC95 [8]: 32 µM (≈ 38.5 µg/mL)
MBC [9]: 4 µM (≈ 4.81 µg/mL)
MBC [10]: 2 µM (≈ 2.41 µg/mL)
MBC [11]: 2 µM (≈ 2.41 µg/mL)
MBC [12]: 2 µM (≈ 2.41 µg/mL)
MBC [13]: 64 µM (≈ 77 µg/mL)
MBC [14]: 64 µM (≈ 77 µg/mL)
MBC [15]: 32 µM (≈ 38.5 µg/mL)
MBC [16]: 64 µM (≈ 77 µg/mL)
MIC [17]: 8 µM
MIC [18]: 2 µM
MIC [19]: 2 µM
MIC [20]: 4 µM
MIC [21]: 2 µM
MIC [22]: 2 µM
MIC [23]: 2 µM
MIC [24]: 2 µM
MIC [25]: 2 µM
MIC [26]: 4 µM
